# Experimental data published in article PMC2859677 (Journal of medicinal chemistry, 2010).
# What was measured:
# TLR2 [1] = biological target: T1, TLR2 (Homo sapiens, UniProt O60603); experiment: Test of compounds as TLR2 receptor antagonists; type: cell-based
# Target sequence in this assay (O60603 21-784): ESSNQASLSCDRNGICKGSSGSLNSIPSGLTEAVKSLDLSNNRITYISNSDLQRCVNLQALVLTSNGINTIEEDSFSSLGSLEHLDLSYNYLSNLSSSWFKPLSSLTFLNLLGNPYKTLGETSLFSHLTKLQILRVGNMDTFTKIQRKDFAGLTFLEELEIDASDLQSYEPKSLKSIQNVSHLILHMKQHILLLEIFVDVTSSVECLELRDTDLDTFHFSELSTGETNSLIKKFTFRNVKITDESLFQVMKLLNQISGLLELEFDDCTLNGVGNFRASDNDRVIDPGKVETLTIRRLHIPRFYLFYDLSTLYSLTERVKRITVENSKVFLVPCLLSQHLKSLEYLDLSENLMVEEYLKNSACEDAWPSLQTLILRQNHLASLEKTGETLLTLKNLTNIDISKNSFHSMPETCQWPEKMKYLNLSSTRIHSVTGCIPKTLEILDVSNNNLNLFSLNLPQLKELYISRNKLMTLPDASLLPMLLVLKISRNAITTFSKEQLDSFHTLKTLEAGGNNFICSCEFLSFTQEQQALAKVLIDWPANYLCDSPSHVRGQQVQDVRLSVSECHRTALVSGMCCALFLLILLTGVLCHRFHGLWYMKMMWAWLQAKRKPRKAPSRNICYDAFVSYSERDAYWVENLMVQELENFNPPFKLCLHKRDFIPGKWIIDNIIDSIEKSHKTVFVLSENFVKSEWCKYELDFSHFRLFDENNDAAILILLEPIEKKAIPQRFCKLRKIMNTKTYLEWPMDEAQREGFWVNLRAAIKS
# TLR2 [2] = biological target: T1, TLR2; experiment: NF-κB induction; type: cell-based
# How it was run: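 HEK293 cells stably transfected with TLR2, MD2, CD14 and a secreted alkaline phosphatase (sAP) reporter under NF-κB/AP-1 promoters. Cells were kept in selection medium with zeocin and normocin. They were grown in 384-well plates to confluency, then given graded concentrations of stimuli. Supernatant sAP, taken as proportional to NF-κB induction, was read at 620 nm with an alkaline phosphatase-specific chromogen in detection medium.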
# Target sequence in this assay (O60603 21-784): as above
# Target sequence in this assay (Q9Y2C9 32-796 partner): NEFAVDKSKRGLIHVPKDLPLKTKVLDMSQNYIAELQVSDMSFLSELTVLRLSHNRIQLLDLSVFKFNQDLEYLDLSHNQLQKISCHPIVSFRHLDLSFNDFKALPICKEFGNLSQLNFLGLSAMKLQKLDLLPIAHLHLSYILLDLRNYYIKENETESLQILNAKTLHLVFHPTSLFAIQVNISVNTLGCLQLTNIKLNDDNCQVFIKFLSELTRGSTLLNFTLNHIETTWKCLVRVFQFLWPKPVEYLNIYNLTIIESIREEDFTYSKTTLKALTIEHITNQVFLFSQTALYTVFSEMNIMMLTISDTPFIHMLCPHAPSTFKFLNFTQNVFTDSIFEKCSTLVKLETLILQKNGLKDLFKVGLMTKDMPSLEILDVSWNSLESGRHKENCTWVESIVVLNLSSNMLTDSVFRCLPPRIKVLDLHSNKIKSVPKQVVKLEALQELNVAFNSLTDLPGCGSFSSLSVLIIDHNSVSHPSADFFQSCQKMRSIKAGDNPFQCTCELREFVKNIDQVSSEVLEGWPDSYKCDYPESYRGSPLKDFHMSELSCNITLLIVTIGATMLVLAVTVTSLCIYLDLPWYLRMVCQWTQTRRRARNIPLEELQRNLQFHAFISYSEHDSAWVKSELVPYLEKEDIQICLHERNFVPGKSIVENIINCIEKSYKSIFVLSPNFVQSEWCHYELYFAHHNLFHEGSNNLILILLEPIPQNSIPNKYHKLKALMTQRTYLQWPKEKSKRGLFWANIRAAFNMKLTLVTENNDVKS
# [3] = test system: patients with inoperable carcinoma of the pancreas; settings: single intraoperative 20–30 μg intratumoral injection; cited from earlier work
# rabbits = experiment: Fever response / acute toxicity in rabbits; type: in vivo, rabbit; settings: dose of 100 ng/kg, manuscript in preparation
# murine cells = settings: cited from earlier work
Molecule,Activity as TLR2 receptor antagonist (TLR2 [1]),TLR2 agonistic activity (in words) (TLR2 [2]; human TLR2 reporter gene assay),also measured
"CCCCCCCCCCCCCCCC(=O)OC[C@H](CSCCN)OC(=O)CCCCCCCCCCCCCCC [Compound 6a, (R)-3-(2-aminoethylthio)propane-1,2-diyl dipalmitate]",inactive,weakly active,IC50 (TLR2 [2]): 1000 nM
"CCCCCCCCCCCCCCCC(=O)OC[C@@H](CSCCN)OC(=O)CCCCCCCCCCCCCCC [Compound 6b, (S)-3-(2-aminoethylthio)propane-1,2-diyl dipalmitate]",inactive,completely inactive,–
"CCCCCCCCCCCCCCCC(=O)OC[C@@H](CSCCNC(=O)[C@H](N)CO)OC(=O)CCCCCCCCCCCCCCC [Compound 8b, (S)-3-(2-((R)-2-amino-3-hydroxypropanamido)ethylthio)propane-1,2-diyl dipalmitate]",–,only 8a was active,–
"CCCCCCCCCCCCCCCC(=O)OC[C@H](CSC[C@H](N)C(=O)OC)OC(=O)CCCCCCCCCCCCCCC [Compound 11, (R)-3-((R)-2-amino-3-methoxy-3-oxopropylthio)propane-1,2-diyl dipalmitate]",–,weakly TLR2-agonistic,–
"CCCCCCCCCCCCCCCC(=O)OC[C@H](COCC(N)C(=O)N[C@@H](CO)C(=O)OC)OC(=O)CCCCCCCCCCCCCCC (stereo partly drawn) [Compound 21a, (S)-3-(2-amino-3-((S)-3-hydroxy-1-methoxy-1-oxopropan-2-ylamino)-3-oxopropoxy)propane-1,2-diyl dipalmitate]",inactive,–,–
"CCCCCCCCCCCCCCCC(=O)OC[C@H](COCC(N)C(=O)N[C@H](CO)C(=O)OC)OC(=O)CCCCCCCCCCCCCCC (stereo partly drawn) [Compound 21b, (S)-3-(2-amino-3-((R)-3-hydroxy-1-methoxy-1-oxopropan-2-ylamino)-3-oxopropoxy)propane-1,2-diyl dipalmitate]",inactive,–,TLR2 agonistic activity (in words) (TLR2 [2]; at the highest concentration tested): inactive
"CCCCCCCCCCCCCCCCOC[C@H](CSC[C@H](N)C(=O)N[C@@H](CO)C(=O)OC)OCCCCCCCCCCCCCCCC [Compound 28, (S)-methyl 2-((R)-2-amino-3-((R)-2,3-bis(hexadecyloxy)propylthio)propanamido)-3-hydroxypropanoate]",inactive,entirely inactive,–
"CCCCCCCCCCCCCCCC(=O)N[C@H](COC(=O)CCCCCCCCCCCCCCC)CSC[C@H](N)C(=O)N[C@@H](CO)C(=O)OC.O=C(O)C(F)(F)F [Compound 37, (R)-3-((R)-2-amino-3-((S)-3-hydroxy-1-methoxy-1-oxopropan-2-ylamino)-3-oxopropylthio)-2-palmitamidopropyl palmitate]",inactive,partially active,TLR2 agonistic activity relative to reference lipopeptide PAM2CSK4 (TLR2 [2]; compared with PAM2CSK4): weaker by about three orders of magnitude
"CCCCCCCCCCCCCCCC(=O)NC[C@H](CSC[C@H](N)C(=O)N[C@@H](CO)C(=O)OC)NC(=O)CCCCCCCCCCCCCCC [Compound 45, (S)-methyl 2-((R)-2-amino-3-((R)-2,3-dipalmitamidopropylthio)-propanamido)-3-hydroxypropanoate]",inactive,completely inactive,–
MALP-2,–,–,Efficacy (survival) [3]: efficacious in prolonging survival; Tolerability [3]: well-tolerated
lipopolysaccharide [LPS],–,–,Fever response (rabbits): robust fever response; Secretion of chemokines (murine cells): potently induced the secretion of a similar pattern of chemokines
